Laboratory results as given in ChEMBL document CHEMBL1142299, “Coumarin as attractive casein kinase 2 (CK2) inhibitor scaffold: an integrate approach to elucidate the putative binding motif and explain structure-activity relationships” (J Med Chem, 2008).

Experiment: Inhibition of CK2 in rat liver
Procedure, shortened: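 Native CK2 purified from rat liver. Started with kinase, stopped at 10 min with orthophosphoric acid. Read by phosphocellulose filter binding and counting. Three independent experiments, values averaged.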

SMILES	IC50 [µM]	Ki [µM]
Cc1cc(=O)oc2c(C=O)c(O)ccc12	> 40	
O=c1ccc2c(O)cc(O)cc2o1	35	
Cc1c(Br)c(=O)oc2c(C=O)c(O)ccc12	3.3	
COc1cc(O)cc2oc(=O)c(C)cc12	> 40	
O=c1oc2c(O)c(O)cc3c(=O)oc4c(O)c(O)cc1c4c23 [ELLAGIC ACID]	0.04	
Cc1cc(=O)oc2cc(O)ccc12 [HYMECROMONE]	> 100	
Cc1c(Br)c(=O)oc2c(O)c(O)ccc12	10.5	
Cc1c(Br)c(=O)oc2c(Br)c(N)ccc12	> 40	
COc1c(O)c(-c2ccnnc2)cc2ccc(=O)oc12	> 100	
Cc1cc(=O)oc2c(C)c(O)c([N+](=O)[O-])cc12	30	
Cc1cc(=O)oc2cc3c([N+](=O)[O-])c(O)ccc3cc12	0.3	
O=C(O)/C=C/c1cc(Br)c(Br)c(Br)c1Br	0.11	
Cc1c(Br)c(=O)oc2c(Br)c(O)ccc12	0.1	0.06

More lines, now with the values ahead:

IC50 [µM]	Ki [µM]	SMILES
2		Cc1c(Br)c(=O)oc2c(Br)c(O)c(O)cc12
> 40		O=c1cc(CCl)c2ccc(O)cc2o1
0.4		O=c1c2c(O)cccc2oc2c([N+](=O)[O-])ccc(O)c12
> 100		O=c1ccc2ccc(O)cc2o1 [UMBELLIFERONE]
35		Cc1cc(=O)oc2cc(O)cc(O)c12 [5,7-DIHYDROXY-4-METHYLCOUMARIN]
118		CCOC(=O)c1cc2c(Br)cccc2oc1=O
